Source: PubChem
A selection: hits, their analogues and other compounds. The true share with any hit is near 2.6%.
dFosB activator – activators of delta FosB homodimer, primary screen, biochemical, fluorescence polarization, TAMRA-CDK5 oligo, single point | activation, % at 25 µM | purified delta FosB; percent of positive-control signal above neutral wells | 340,000 compounds, 0.99% hits | Protein FosB (Mus musculus), P13346;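 active = mean activation above about 17%, with every replicate also reaching it, limit read from the data, passing the limit was not always enough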
Target sequence (P13346 whole entry, looked up): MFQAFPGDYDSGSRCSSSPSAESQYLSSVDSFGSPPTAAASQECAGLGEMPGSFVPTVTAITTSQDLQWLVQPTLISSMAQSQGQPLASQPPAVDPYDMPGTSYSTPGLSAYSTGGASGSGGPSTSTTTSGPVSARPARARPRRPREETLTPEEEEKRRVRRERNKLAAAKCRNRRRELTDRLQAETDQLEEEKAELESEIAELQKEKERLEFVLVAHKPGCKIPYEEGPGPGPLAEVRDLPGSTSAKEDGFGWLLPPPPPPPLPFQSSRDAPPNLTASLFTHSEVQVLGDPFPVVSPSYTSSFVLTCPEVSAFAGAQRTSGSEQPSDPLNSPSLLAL
PvdQ acylase – P. aeruginosa PvdQ acylase inhibitors, primary screen, biochemical, fluorescence, plate reader and imaging, single point | purified PvdQ acylase | 340,000 compounds, 0.063% hits | PvdQ acylase [Pseudomonas aeruginosa LESB58] | inhibition, % at 10 µM | AID 488965, 2010; in the data active = inhibition above about 30%, passing the limit was not always enough;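 also: 0% = vehicle neutral wells and 100% = reference inhibitor wells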
SR-BI uptake up – activators of SR-BI mediated DiI-HDL uptake, primary screen, ldlA[mSR-BI] CHO cells, DiI fluorescence; 3 h; 100 = double the neutral-control signal; activation, % at 12.5 µM; 320,000 compounds, 0.096% hits; AID 504775, 2011;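 active = mean replicate activation of at least 60% and every replicate at or above 60%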;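 also: 0% = median plate neutral-control signal and 100% = twice that signal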
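material = CHO ldlA[mSR-BI] cells | medium = Ham's F12 with 0.5% BSA, HEPES 25 mM, pH 7.4 | reagent = fluorescent DiI-HDL, 10 µg/mL final | compound dosing = single-point compound dose | incubation = 3 h, 37 °C | measured by = bottom-read fluorescence, 550/595 nm | measure = HDL uptake via cellular fluorescence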
XiGFP reactiv – activators of inactive X chromosome reactivation, primary screen, imaging, XiGFP fibroblasts, GFP high-content imaging, set 2 | XiGFP mouse fibroblasts, % GFP-positive cells imaging, 3 d; cells co-treated with 5-aza-dC sensitizer; scaled so ellipticine positive control = 100% | activation, % at 7.58 µM | 360,000 compounds, 0.055% hits | AID 743238, 2013;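 active = mean normalized replicate activation at least 10% and every replicate at or above 10%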;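 also: 0% = median of on-plate neutral control wells and 100% = ellipticine 6 µM median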
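Schedule: 3 d treatment, 15 min room-temperature fixation; system: 68-5-11 XiGFP fibroblast line; buffer or medium: DMEM plus 5-aza-dC sensitizer; control set: ellipticine 6 µM positive control; compound: one concentration, pinned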
SR-BI HDL uptake – inhibitors of SR-BI mediated HDL lipid uptake, primary screen, ldlA[mSR-BI] cells, fluorescence, single point; inhibition, % at 12.5 µM; AID 488896, 2010; Scavenger receptor class B member 1 (Mus musculus), Q61009; ldlA[mSR-BI] CHO cells, DiI-HDL uptake fluorescence, 3 h; 320,000 compounds, 0.96% hits;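 active = mean replicate inhibition of at least 70% and a set share of replicates each scoring 70 or more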;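 also: 0% = median of neutral control wells and 100% = median of positive control wells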
Ecoli rRNA inh – reduced GFP signal of wild-type E. coli, primary screen, bacterial rRNA inhibitor project, GFP/RFP fluorescence, OD600, single point; E. coli WT GFP vs humanized-ribosome RFP mutants, 24 h; stronger effect = lower value; DMSO median 0, no signal -100; GFP signal change (wild-type ribosome), % (concentration not given with the values); 350,000 compounds, 1.6% hits;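 active = significant combined selectivity score with lowered wild-type GFP, culture density cut under 30%, mutant RFP and density less affected; inactive = any of these conditions unmet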
Starred values were filed as active, the others as inactive.

Screening COc1ccccc1NCC(=O)Nc1cc(S(=O)(=O)N2CCOCC2)ccc1N1CCOCC1 returned dFosB activator -4.3, PvdQ acylase 3.4, SR-BI uptake up 0.4, XiGFP reactiv 0.0, SR-BI HDL uptake -0.4 and Ecoli rRNA inh 16.1.
Screening Cc1ccc(/C=N/NC(=O)c2nnn(-c3nonc3N)c2CSc2ccc(Cl)cc2)o1 returned dFosB activator inconclusive, PvdQ acylase 3.4, SR-BI uptake up 6.2, XiGFP reactiv 0.0, SR-BI HDL uptake -6.2 and Ecoli rRNA inh -4.9.
For Cc1ccc(C)c(NC(=O)c2cc(C)nc3ccccc23)c1 the results were dFosB activator 3.2, PvdQ acylase -16.0, SR-BI uptake up -78.6, XiGFP reactiv 0.0, SR-BI HDL uptake 78.6* and Ecoli rRNA inh 5.1.
For CC(=O)c1cn(C(=O)c2ccc(Cl)cc2)c2ccccc12 the results were dFosB activator -24.0, PvdQ acylase 7.9, SR-BI uptake up -1.1, XiGFP reactiv 0.0, SR-BI HDL uptake 1.1 and Ecoli rRNA inh 0.8.
Screening C/C(=N\NC(=O)c1ccccc1[N+](=O)[O-])c1c(O)cc(C)oc1=O returned dFosB activator -3.2, PvdQ acylase -24.3, SR-BI uptake up 9.4, XiGFP reactiv 0.0, SR-BI HDL uptake -9.4 and Ecoli rRNA inh 10.1.
For COc1cc(OC)nc(Oc2ccccc2C(=O)Oc2ccccc2Cl)n1 the results were dFosB activator 2.6, PvdQ acylase -7.2, SR-BI uptake up -15.6, SR-BI HDL uptake 15.6 and Ecoli rRNA inh -22.7*.
For CCC(=O)c1ccc(OC(=O)c2cccs2)cc1 the results were dFosB activator 4.8, PvdQ acylase 41.4*, SR-BI uptake up 9.2 and SR-BI HDL uptake -9.2.
`CSC(=NS(=O)(=O)c1ccccc1)NNC(=O)c1c(-c2c(Cl)cccc2Cl)noc1C` gave XiGFP reactiv -0.1 and Ecoli rRNA inh -20.8*.
Screening Cc1ccc(S(=O)(=O)N(C)CC(=O)NCCCc2ccccc2)cc1 returned dFosB activator -6.8, PvdQ acylase -11.7, SR-BI uptake up 1.1, XiGFP reactiv 0.2, SR-BI HDL uptake -1.1 and Ecoli rRNA inh -24.2*.
`Cc1ccc(S(=O)(=O)Nc2ccc3c(c2)C(=O)N([C@@H](C)CO)C[C@@H](C)[C@@H](CN(C)S(=O)(=O)c2ccccc2)O3)cc1` gave XiGFP reactiv -0.8 and Ecoli rRNA inh -1.0.
`CCOc1ccc(CNC(=O)c2ccc(NC(=O)C3=CSCCO3)cc2)cc1` gave dFosB activator -0.5, PvdQ acylase -0.6, SR-BI uptake up -24.1, XiGFP reactiv 0.0, SR-BI HDL uptake 24.1 and Ecoli rRNA inh 4.0.
`COc1cc(-c2cc(C(=O)Nc3ccc(O)cc3)c3ccccc3n2)cc(OC)c1OC` gave dFosB activator 2.7, PvdQ acylase -12.1, XiGFP reactiv 0.1 and Ecoli rRNA inh -13.4.
For CCS(=O)(=O)N1[C@H](CO)[C@H](c2ccccc2)[C@H]1CN(C(C)=O)C1CCCC1 the results were XiGFP reactiv 0.0 and Ecoli rRNA inh -0.3.
`O=C(C[C@H]1C[C@H]2c3cc(NS(=O)(=O)c4ccccc4)ccc3O[C@H]2[C@H](CO)O1)NCC1CC1` gave XiGFP reactiv 0.1 and Ecoli rRNA inh -1.6.
O=C(COC(=O)c1oc2ccccc2c1CSc1ccc(Cl)cc1)NC1CCCC1 was read as dFosB activator -9.6, PvdQ acylase -12.7, SR-BI uptake up -25.8, XiGFP reactiv 0.2, SR-BI HDL uptake 25.8 and Ecoli rRNA inh 0.9.
Screening CN1Cc2c(N3CCOCC3)nc3sc(C(=O)c4ccccc4)c(N)c3c2CC1(C)C returned dFosB activator -2.3, PvdQ acylase -10.9, SR-BI uptake up -26.8, XiGFP reactiv 0.4, SR-BI HDL uptake 26.8 and Ecoli rRNA inh -36.2*.
CC(=O)NC12CC3CC(C1)CC(C(=O)N1CCN(S(=O)(=O)c4ccc([N+](=O)[O-])cc4)CC1)(C3)C2 was read as dFosB activator -3.3, PvdQ acylase -9.7, SR-BI uptake up 19.4, XiGFP reactiv -0.1, SR-BI HDL uptake -19.4 and Ecoli rRNA inh -0.5.
Screening NNc1nc2sc3c(c2c(=O)n1Cc1ccccc1)CCC3 returned dFosB activator -3.3, PvdQ acylase -2.2, SR-BI uptake up -24.3, XiGFP reactiv 0.0, SR-BI HDL uptake 24.3 and Ecoli rRNA inh -33.5*.
OCCC1CN(Cc2c(O)ccc3ccccc23)CCN1CCc1ccccc1 (stereo unspecified) was read as dFosB activator 9.5, PvdQ acylase -8.7, SR-BI uptake up -24.9, XiGFP reactiv 0.0, SR-BI HDL uptake 24.9 and Ecoli rRNA inh 1.1.
CCN(CCO)c1ccc(Nc2cc(-c3ccc(-c4ccccc4)cc3)ncn2)cc1 was read as XiGFP reactiv 0.3.
`CCOc1ccc(N2C(=O)C(=O)/C(=C(/O)c3ccccc3)C2c2ccccc2[N+](=O)[O-])cc1` (stereo unspecified) gave dFosB activator -6.0, PvdQ acylase -11.0, SR-BI uptake up 1.8, XiGFP reactiv 0.1, SR-BI HDL uptake -1.8 and Ecoli rRNA inh -16.7*.
CC(NC(=O)CN1CCN(c2cccc(Cl)c2)CC1)c1ccccc1 (stereo unspecified) was read as dFosB activator -2.6, PvdQ acylase 13.1, SR-BI uptake up -8.0, XiGFP reactiv 0.0, SR-BI HDL uptake 8.0 and Ecoli rRNA inh -28.1*.
`CCn1c2ccccc2c2cc(C3C(C#N)=C(C)NC(C)=C3C#N)ccc21` gave dFosB activator -1.3, PvdQ acylase -8.4, SR-BI uptake up 10.8 and SR-BI HDL uptake -10.8.
Screening COC(=O)c1cc(NC(=O)c2cccc([N+](=O)[O-])c2C)ccc1Cl returned dFosB activator 0.5, PvdQ acylase 11.9, SR-BI uptake up -66.4, XiGFP reactiv 0.0, SR-BI HDL uptake 66.4 and Ecoli rRNA inh -25.2*.
For COc1ccc2c(c1)cc(C(=O)N/N=C/c1c(O)c(C(=O)O)cc3ccccc13)n2C the results were dFosB activator -24.2, PvdQ acylase -5.2, SR-BI uptake up -86.2, XiGFP reactiv 0.2, SR-BI HDL uptake 86.2* and Ecoli rRNA inh -1.0.
